# In ChEMBL document CHEMBL5247575 (J Med Chem, 2018):
# pKi: −log10 of the molar value.
# Tests used:
# Bacteria = test: Inhibition of bacteria ADC-7 assessed as second order rate constant K2/K using nitrocefin as substrate
# [1] = Inhibition of bacteria ADC-7 assessed as apparent inhibition constant using nitrocefin as substrate
# Pseudomonas aeruginosa [2] = test: Antibacterial activity against Pseudomonas aeruginosa 776 by broth microdilution method; assay type: functional
# Escherichia coli [3] = test: Synergistic antibacterial activity against Escherichia coli DH10B transfected with pBC SK (-) OXA-48 assessed as cefepime MIC at 4 ug/ml by broth microdilution method; assay type: functional; conditions: dose 4 µg/ml
# Outline: (§1)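 Broth microdilution per CLSI guidelines, using custom frozen panels. […] Each partner drug was also tested alone. MICs were run in triplicate and the modal value is reported.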
# Klebsiella pneumoniae [4] = test: Synergistic antibacterial activity against Klebsiella pneumoniae 776/1742 producing KPC-2 assessed as cefepime MIC at 4 ug/ml by broth microdilution method; assay type: functional; conditions: dose 4 µg/ml
# Klebsiella pneumoniae [5] = test: Synergistic antibacterial activity against Klebsiella pneumoniae 1108/1989 producing KPC-3 assessed as cefepime MIC at 4 ug/ml by broth microdilution method; assay type: functional; conditions: dose 4 µg/ml; outline: as §1
# Klebsiella pneumoniae [6] = test: Synergistic antibacterial activity against Klebsiella pneumoniae 440/1360 producing KPC-2 assessed as cefepime MIC at 4 ug/ml by broth microdilution method; assay type: functional; conditions: dose 4 µg/ml; outline: as §1
# Acinetobacter baumannii [7] = test: Synergistic antibacterial activity against Acinetobacter baumannii PR323 producing OXA-24/40 assessed as cefepime MIC at 4 ug/ml by broth microdilution method; assay type: functional; conditions: dose 4 µg/ml
# Acinetobacter baumannii [8] = test: Synergistic antibacterial activity against Acinetobacter baumannii PR363 producing OXA-23 assessed as cefepime MIC at 4 ug/ml by broth microdilution method; assay type: functional; conditions: dose 4 µg/ml
# Acinetobacter baumannii [9] = test: Synergistic antibacterial activity against Acinetobacter baumannii PR408 producing OXA-24/40 assessed as cefepime MIC at 4 ug/ml by broth microdilution method; assay type: functional; conditions: dose 4 µg/ml
# Acinetobacter baumannii [10] = test: Synergistic antibacterial activity against Acinetobacter baumannii PR474 producing OXA-23/24/40 assessed as cefepime MIC at 4 ug/ml by broth microdilution method; assay type: functional; conditions: dose 4 µg/ml
# Escherichia coli [11] = test: Synergistic antibacterial activity against Escherichia coli DH10B transfected with pBC SK (-) KPC-2 assessed as cefepime MIC at 8 ug/ml by broth microdilution method; assay type: functional; conditions: dose 8 µg/ml
# Escherichia coli [12] = test: Synergistic antibacterial activity against Escherichia coli DH10B transfected with pBC SK (-) PDC-3 assessed as cefepime MIC at 8 ug/ml by broth microdilution method; assay type: functional; conditions: dose 8 µg/ml; outline: as §1
# Escherichia coli [13] = test: Synergistic antibacterial activity against Escherichia coli DH10B transfected with pBC SK (-) OXA-48 assessed as cefepime MIC at 8 ug/ml by broth microdilution method; assay type: functional; conditions: dose 8 µg/ml; outline: as §1
# Acinetobacter baumannii [14] = test: Synergistic antibacterial activity against ADC deleted Acinetobacter baumannii assessed as cefepime MIC at 8 ug/ml by broth microdilution method; assay type: functional; conditions: dose 8 µg/ml
# Klebsiella pneumoniae [15] = test: Synergistic antibacterial activity against Klebsiella pneumoniae 901/1860 producing KPC-3 assessed as cefepime MIC at 8 ug/ml by broth microdilution method; assay type: functional; conditions: dose 8 µg/ml
# Klebsiella pneumoniae [16] = test: Synergistic antibacterial activity against Klebsiella pneumoniae 935/1884 producing KPC-3 assessed as cefepime MIC at 8 ug/ml by broth microdilution method; assay type: functional; conditions: dose 8 µg/ml
# Klebsiella pneumoniae [17] = test: Synergistic antibacterial activity against Klebsiella pneumoniae 1315/2198 producing KPC-3 assessed as cefepime MIC at 8 ug/ml by broth microdilution method; assay type: functional; conditions: dose 8 µg/ml; outline: as §1
# Klebsiella pneumoniae [18] = test: Synergistic antibacterial activity against Klebsiella pneumoniae 1398/2291 producing KPC-3 assessed as cefepime MIC at 8 ug/ml by broth microdilution method; assay type: functional; conditions: dose 8 µg/ml; outline: as §1
# Klebsiella pneumoniae [19] = test: Synergistic antibacterial activity against Klebsiella pneumoniae 11978 producing OXA-48 assessed as cefepime MIC at 8 ug/ml by broth microdilution method; assay type: functional; conditions: dose 8 µg/ml; outline: as §1
# Klebsiella pneumoniae [20] = test: Synergistic antibacterial activity against Klebsiella pneumoniae jefferson 1773 producing OXA-181 assessed as cefepime MIC at 8 ug/ml by broth microdilution method; assay type: functional; conditions: dose 8 µg/ml
# Escherichia coli [21] = test: Synergistic antibacterial activity against Escherichia coli DH10B transfected with pBC SK (-) KPC-3 assessed as meropenem MIC at 4 ug/ml by broth microdilution method; assay type: functional; conditions: dose 4 µg/ml
# Escherichia coli [22] = test: Synergistic antibacterial activity against Escherichia coli DH10B transfected with pBC SK (-) PDC-3 assessed as meropenem MIC at 4 ug/ml by broth microdilution method; assay type: functional; conditions: dose 4 µg/ml; outline: as §1
# Escherichia coli [23] = test: Synergistic antibacterial activity against Escherichia coli DH10B transfected with pBC SK (-) OXA-48 assessed as meropenem MIC at 4 ug/ml by broth microdilution method; assay type: functional; conditions: dose 4 µg/ml; outline: as §1
# Klebsiella pneumoniae [24] = test: Synergistic antibacterial activity against Klebsiella pneumoniae 1315/2198 producing KPC-3 assessed as meropenem MIC at 4 ug/ml by broth microdilution method; assay type: functional; conditions: dose 4 µg/ml; outline: as §1
# Klebsiella pneumoniae [25] = test: Synergistic antibacterial activity against Klebsiella pneumoniae 1398/2291 producing KPC-3 assessed as meropenem MIC at 4 ug/ml by broth microdilution method; assay type: functional; conditions: dose 4 µg/ml; outline: as §1
# Klebsiella pneumoniae [26] = test: Synergistic antibacterial activity against Klebsiella pneumoniae NY BS producing OXA-232 assessed as meropenem MIC at 4 ug/ml by broth microdilution method; assay type: functional; conditions: dose 4 µg/ml
# Acinetobacter baumannii [27] = test: Synergistic antibacterial activity against Acinetobacter baumannii PR381 producing OXA-24/40 assessed as meropenem MIC at 4 ug/ml by broth microdilution method; assay type: functional; conditions: dose 4 µg/ml
# Acinetobacter baumannii [28] = test: Synergistic antibacterial activity against Acinetobacter baumannii PR408 producing OXA-24/40 assessed as meropenem MIC at 4 ug/ml by broth microdilution method; assay type: functional; conditions: dose 4 µg/ml
# Acinetobacter baumannii [29] = test: Synergistic antibacterial activity against Acinetobacter baumannii PR440 producing OXA-23/24/40 assessed as meropenem MIC at 4 ug/ml by broth microdilution method; assay type: functional; conditions: dose 4 µg/ml
# Escherichia coli [30] = test: Synergistic antibacterial activity against Escherichia coli DH10B transfected with pBR322-catI-KPC-2 assessed as meropenem MIC at 8 ug/ml by broth microdilution method; assay type: functional; conditions: dose 8 µg/ml; outline: as §1
# Escherichia coli [31] = test: Synergistic antibacterial activity against Escherichia coli DH10B transfected with pBC SK (-) KPC-3 assessed as meropenem MIC at 8 ug/ml by broth microdilution method; assay type: functional; conditions: dose 8 µg/ml
# Pseudomonas aeruginosa [32] = test: Synergistic antibacterial activity against Pseudomonas aeruginosa CL232 assessed as meropenem MIC at 8 ug/ml by broth microdilution method; assay type: functional; conditions: dose 8 µg/ml
# Pseudomonas aeruginosa [33] = test: Synergistic antibacterial activity against Pseudomonas aeruginosa 839 assessed as meropenem MIC at 8 ug/ml by broth microdilution method; assay type: functional; conditions: dose 8 µg/ml
# Acinetobacter baumannii [34] = test: Synergistic antibacterial activity against Acinetobacter baumannii PR363 producing OXA-23 assessed as meropenem MIC at 8 ug/ml by broth microdilution method; assay type: functional; conditions: dose 8 µg/ml
# Acinetobacter baumannii [35] = test: Synergistic antibacterial activity against Acinetobacter baumannii PR420 producing OXA-23/24/40 assessed as meropenem MIC at 8 ug/ml by broth microdilution method; assay type: functional; conditions: dose 8 µg/ml
# Acinetobacter baumannii [36] = test: Synergistic antibacterial activity against Acinetobacter baumannii PR474 producing OXA-23/24/40 assessed as meropenem MIC at 8 ug/ml by broth microdilution method; assay type: functional; conditions: dose 8 µg/ml
Compound,K (Bacteria),pKi [1],MIC (Escherichia coli [3]) [µg/mL],MIC (Klebsiella pneumoniae [4]) [µg/mL],MIC (Klebsiella pneumoniae [5]) [µg/mL],MIC (Klebsiella pneumoniae [6]) [µg/mL],MIC (Acinetobacter baumannii [7]) [µg/mL],MIC (Acinetobacter baumannii [8]) [µg/mL],MIC (Acinetobacter baumannii [9]) [µg/mL],MIC (Acinetobacter baumannii [10]) [µg/mL],MIC (Escherichia coli [11]) [µg/mL],MIC (Escherichia coli [12]) [µg/mL],MIC (Escherichia coli [13]) [µg/mL],MIC (Acinetobacter baumannii [14]) [µg/mL],MIC (Klebsiella pneumoniae [15]) [µg/mL],MIC (Klebsiella pneumoniae [16]) [µg/mL],MIC (Klebsiella pneumoniae [17]) [µg/mL],MIC (Klebsiella pneumoniae [18]) [µg/mL],MIC (Klebsiella pneumoniae [19]) [µg/mL],MIC (Klebsiella pneumoniae [20]) [µg/mL],further results
O=C(NNC(=O)[C@@H]1CC[C@@H]2CN1C(=O)N2OS(=O)(=O)O)[C@@H]1CCNC1,3.2 10^4/M/s,5.43,≤ 0.12,≤ 0.12,≤ 0.12,≤ 0.12,4,8,16,8,≤ 0.12,≤ 0.12,≤ 0.12,0.5,≤ 0.12,≤ 0.12,≤ 0.12,≤ 0.12,≤ 0.12,≤ 0.12,MIC (Pseudomonas aeruginosa [2]): 8 µg/mL; MIC (Escherichia coli [21]): ≤ 0.12 µg/mL; MIC (Escherichia coli [22]): ≤ 0.12 µg/mL; MIC (Escherichia coli [23]): ≤ 0.12 µg/mL; MIC (Klebsiella pneumoniae [24]): ≤ 0.12 µg/mL; MIC (Klebsiella pneumoniae [25]): ≤ 0.12 µg/mL; MIC (Klebsiella pneumoniae [26]): ≤ 0.12 µg/mL; MIC (Acinetobacter baumannii [27]): > 16 µg/mL; MIC (Acinetobacter baumannii [28]): > 16 µg/mL; MIC (Acinetobacter baumannii [29]): > 16 µg/mL; MIC (Escherichia coli [30]): ≤ 0.12 µg/mL; MIC (Escherichia coli [31]): ≤ 0.12 µg/mL; MIC (Pseudomonas aeruginosa [32]): 16 µg/mL; MIC (Pseudomonas aeruginosa [33]): ≤ 0.12 µg/mL; MIC (Acinetobacter baumannii [34]): > 16 µg/mL; MIC (Acinetobacter baumannii [35]): > 16 µg/mL; MIC (Acinetobacter baumannii [36]): > 16 µg/mL
O=C(NNC(=O)[C@@H]1CC[C@@H]2CN1C(=O)N2OS(=O)(=O)O)[C@@H]1CCCNC1 [ZIDEBACTAM],3.5 10^4/M/s,5.64,≤ 0.12,≤ 0.12,≤ 0.12,≤ 0.12,4,8,8,8,≤ 0.12,≤ 0.12,≤ 0.12,0.5,≤ 0.12,≤ 0.12,≤ 0.12,≤ 0.12,≤ 0.12,≤ 0.12,MIC (Escherichia coli [21]): ≤ 0.12 µg/mL; MIC (Escherichia coli [22]): ≤ 0.12 µg/mL; MIC (Escherichia coli [23]): ≤ 0.12 µg/mL; MIC (Klebsiella pneumoniae [24]): ≤ 0.12 µg/mL; MIC (Klebsiella pneumoniae [25]): ≤ 0.12 µg/mL; MIC (Klebsiella pneumoniae [26]): ≤ 0.12 µg/mL; MIC (Acinetobacter baumannii [27]): > 16 µg/mL; MIC (Acinetobacter baumannii [28]): > 16 µg/mL; MIC (Acinetobacter baumannii [29]): > 16 µg/mL; MIC (Escherichia coli [30]): ≤ 0.12 µg/mL; MIC (Escherichia coli [31]): ≤ 0.12 µg/mL; MIC (Pseudomonas aeruginosa [32]): > 16 µg/mL; MIC (Pseudomonas aeruginosa [33]): ≤ 0.12 µg/mL; MIC (Acinetobacter baumannii [34]): > 16 µg/mL; MIC (Acinetobacter baumannii [35]): > 16 µg/mL; MIC (Acinetobacter baumannii [36]): > 16 µg/mL
